Measured values from different studies.
Each line is one published result; the experiments were not run side by side. Converted amounts (≈) assume the structure as drawn.

| SMILES | target or system | assay | setting | measurement | value |
| --- | --- | --- | --- | --- | --- |
| C#CCON=C1C=CC(=C(C#N)c2ccccc2)C=C1 | Candidozyma auris | microbial growth, broth dilution | 48 h | MIC | 32 µg/mL (≈ 123 µM) |
| CCCCCCCCCCCC1NCCc2cc(O)c(O)cc21 (stereo not drawn) |  | DPPH scavenging, absorbance | 30 min, dark | IC50 | 27.9 µM |
| NCCC(=O)Nc1ccccc1/N=c1\cc(-c2ccc3c(c2)OCCO3)oc2cc(F)ccc12 | MCF7 | cell growth or viability, CCK-8 | 1 µM | inhibition | -1.71% |
| Oc1cc2c(cc1O)C(CCc1ccccc1)NCC2 (stereo not drawn) |  | DPPH scavenging, absorbance | 30 min, dark | IC50 | 18 µM |
| CC(=O)ON=C1C=CC(=C(C#N)c2ccccc2)C=C1 | Candidozyma auris | microbial growth, broth dilution | 48 h | MIC | 16 µg/mL (≈ 60.5 µM) |
| O=C1O[C@H]([C@@H](O)CO)C(O)=C1O |  | DPPH scavenging |  | IC50 | 88.4 µM |
| O=C(C[C@@H](C(F)F)n1ccc(F)n1)N1CCC(O)(Cn2cnc3c(cnn3-c3ccc(F)cc3)c2=O)CC1 | CAPAN-1 | cell growth or viability, SRB | 2.222 µM, 5 days | viability | 19.8% |
| CCOC(=O)C1=C(CSC2=NCCS2)NC(=O)NC1c1cccc(Cl)c1 (stereo not drawn) |  | DPPH scavenging |  | IC50 | 142 µM |
| Oc1cc2c(cc1O)C(Cc1ccccc1)NCC2 (stereo not drawn) |  | DPPH scavenging, absorbance | 30 min, dark | IC50 | 19.7 µM |
| NCC(=O)Nc1ccccc1/N=c1\cc(-c2ccc3c(c2)OCCO3)oc2ccccc12 | MCF7 | cell growth or viability, CCK-8 | 1 µM | inhibition | -1.21% |
| C#CCOC(=O)ON=C1C=CC(=C(C#N)c2ccccc2)C=C1 | Candidozyma auris | microbial killing, broth dilution | 48 h | MFC | 32 µg/mL (≈ 105 µM) |
| CCOC(=O)C1=C(CSC2=NCCS2)NC(=O)NC1c1ccc(C(C)C)cc1 (stereo not drawn) |  | DPPH scavenging |  | IC50 | 190 µM |
| CCON=C1C=CC(=C(C#N)c2ccccc2)C=C1 | Candidozyma auris | microbial growth, broth dilution | 48 h | MIC | 256 µg/mL (≈ 1020 µM) |
| CCOC(=O)C1=C(CSC2=NCCS2)NC(=O)NC1c1cccc(F)c1 (stereo not drawn) |  | DPPH scavenging |  | IC50 | 201 µM |
| C=CC(=O)ON=C1C=CC(=C(C#N)c2ccccc2)C=C1 | Candidozyma auris | microbial killing, broth dilution | 48 h | MFC | 16 µg/mL (≈ 57.9 µM) |
| CS(=O)(=O)NCCC(=O)Nc1ccccc1/N=c1\cc(-c2ccc3nc(N)oc3c2)oc2ccccc12 | MCF7 | cell growth or viability, CCK-8 | 1 µM | inhibition | 2% |
| CCCCCCCCCC1NCCc2cc(O)c(O)cc21 (stereo not drawn) |  | DPPH scavenging, absorbance | 30 min, dark | IC50 | 62 µM |
| CCOC(=O)C1=C(CCl)NC(=O)NC1c1ccc(F)cc1 (stereo not drawn) |  | DPPH scavenging |  | IC50 | 246 µM |
| Oc1cccc(-c2nc(N3CCOCC3)c3oc4ncccc4c3n2)c1 | MCF7 | cell growth or viability, CCK-8 | 1 µM | inhibition | 13.9% |
| CCOC(=O)C1=C(CCl)NC(=O)NC1c1ccc(C(C)C)cc1 (stereo not drawn) |  | DPPH scavenging |  | IC50 | 243 µM |
| COc1ccc(C2NCCc3cc(O)c(O)cc32)cc1O (stereo not drawn) |  | DPPH scavenging, absorbance | 30 min, dark | IC50 | 18.7 µM |
| CCOC(=O)C1=C(CCl)NC(=O)NC1c1ccc(OC)cc1 (stereo not drawn) |  | DPPH scavenging |  | IC50 | 150 µM |
| NCC(=O)Nc1ccccc1/N=c1\cc(-c2ccc3c(c2)OCCO3)oc2cc(F)ccc12 | MCF7 | cell growth or viability, CCK-8 | 1 µM | inhibition | -2.78% |
| N#CC(=C1C=CC(=NOC(=O)OCc2ccccc2)C=C1)c1ccccc1 | Candidozyma auris | microbial killing, broth dilution | 48 h | MFC | 128 µg/mL (≈ 359 µM) |
